Screens from PubChem BioAssay.
proCasp7 act – procaspase-7 activators, primary screen, counter-screen for procaspase-3 activator project, biochemical, absorbance, HTS, human; AID 463210, 2010; activation, % at 8.5 µM; recombinant procaspase-7, Ac-DEVD-pNA absorbance 405 nm; D23A/D198A/D206A triple mutant, cannot self-cleave; scale: DMSO 0, 5 µM enzyme 100; Caspase-7 (Homo sapiens), P55210; 330,000 tested, 0.093% active;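 active = percent activation above the screen-wide mean plus 3 SD, cut at about 25% in these data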
Target sequence (P55210 whole entry D23A/D198A/D206A): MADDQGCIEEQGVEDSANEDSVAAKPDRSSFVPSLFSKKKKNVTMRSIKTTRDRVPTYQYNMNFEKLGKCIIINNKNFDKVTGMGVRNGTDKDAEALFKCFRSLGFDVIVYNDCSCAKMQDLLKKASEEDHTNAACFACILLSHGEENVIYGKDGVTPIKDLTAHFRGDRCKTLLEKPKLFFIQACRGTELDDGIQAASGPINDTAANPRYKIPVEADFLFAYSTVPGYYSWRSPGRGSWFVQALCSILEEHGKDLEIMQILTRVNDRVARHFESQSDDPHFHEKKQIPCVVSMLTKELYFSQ
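signal = Epi-absorbance of released pNA at 405 nm, two timepoints | assay system = Uncleavable procaspase-7 mutant enzyme | reagent = Ac-DEVD-pNA substrate, 400 µM as added | times = 1 h enzyme–compound preincubation and 2 h substrate reaction, both 25 °C | benchmarks = low DMSO alone, high DMSO plus 5 µM PC-7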
AHR act – AHR activators, primary screen, cell-based, luminescence, luciferase reporter, human; activation, % at 5 µM; AHR-responsive luciferase reporter cells; 320,000 tested, 2.5% active; in the data active = activation above about 47%;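 also: 0% = vehicle wells and 100% = reference agonist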
procasp3 activ – activators of human procaspase-3 D3A mutant, primary screen, biochemical, absorbance, PC-3 D3A mutant, single concentration. Caspase-3 (Homo sapiens), P42574. recombinant procaspase-3 D3A, Ac-DEVD-pNA absorbance 405 nm. activation, % at 8.5 µM. 330,000 tested, 0.11% active;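 active = activation above the mean of all tested compounds plus 3 SD, cut at about 21% in these data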;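 also: 0% = DMSO alone and 100% = DMSO wells spiked with extra 5 µM PC-3 D3A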
Target sequence (P42574 whole entry D9A/D28A/D175A): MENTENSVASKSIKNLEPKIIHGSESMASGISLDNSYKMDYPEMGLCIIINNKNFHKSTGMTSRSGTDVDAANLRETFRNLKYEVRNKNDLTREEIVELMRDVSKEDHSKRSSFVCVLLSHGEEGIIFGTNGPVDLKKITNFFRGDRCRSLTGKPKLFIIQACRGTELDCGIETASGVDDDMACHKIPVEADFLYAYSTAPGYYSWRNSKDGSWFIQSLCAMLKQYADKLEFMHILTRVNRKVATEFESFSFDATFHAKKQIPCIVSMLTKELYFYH
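Evaluation: percent activation relative to control range; Material: Procaspase-3 D3A mutant, all three cleavage aspartates alanine; Compound: single dose, 8.5 µM nominal compound, 0.8% DMSO; Replication: one well per compound; Signal: absorbance at 405 nm, 0 and 120 min; Schedule: 1 h preincubation plus 2 h reaction at 25 °C.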
PolyA inh – polyadenylation inhibitors in yeast reporter cells, primary screen, luminescence, S. cerevisiae. S. cerevisiae SKY197-pL101 polyadenylation reporter, beta-gal luminescence; efflux-impaired pdr1/pdr3 knockout yeast; score 100 = 6 SD above DMSO. activity score, % at 12 µM. 300,000 tested, 0.02% active. AID 1875, 2009;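 active = lowest replicate activity score at least 50, where 100 means six control SD above control mean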;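 also: yeast exposed to compound for 9 h at 30 °C; higher score means more reporter readthrough which indicates perturbed polyadenylation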
* = called active by the depositor. Rows were chosen to be rich in hits. Some 2.6% of all compounds tested hit in one or more screens of this group.

How did COc1ccc(OC)c(/C=N/NC(=O)c2cc3c(OC)c(OC)ccc3[nH]2)c1 do in these assays?
proCasp7 act: -9; AHR act: 79*; procasp3 activ: 4; PolyA inh: -20

What do the screens show for `CCN1CC=C2C(C#N)=C(N)C(C#N)(C#N)C(CCc3ccccc3)C2C1` (stereo not given)?
proCasp7 act: -1; AHR act: 47; procasp3 activ: -3

How did O=C(CCSc1ccc(Br)cc1)c1ccc(O)cc1 do in these assays?
proCasp7 act: -9; AHR act: -2; procasp3 activ: -3; PolyA inh: -12

What do the screens show for `O=C(CSc1nc2ccccc2s1)NNC(=S)Nc1ccc(Cl)cc1`?
proCasp7 act: -15; AHR act: 71*; procasp3 activ: -8; PolyA inh: -2

What do the screens show for `COc1cc(NC(=O)c2cccc(Cl)c2)c(OC)cc1NC(=O)CN1CCOCC1`?
proCasp7 act: 1; AHR act: 63*; procasp3 activ: -5; PolyA inh: -5

Results for COC(=O)c1c(NC(=O)c2cccnc2)sc(C)c1C ?
proCasp7 act: 5; AHR act: 71*; procasp3 activ: 0; PolyA inh: -5

How did Cc1cccc(N=C2N=C(N)c3ccccc32)c1 do in these assays?
proCasp7 act: -5; AHR act: 0; procasp3 activ: -8; PolyA inh: -10

Results for COc1cc(NC(=O)c2cccc(C)c2)c(OC)cc1NC(=O)CN1CCOCC1 ?
proCasp7 act: 4; AHR act: 20; procasp3 activ: 1; PolyA inh: -12

Results for CCNC(=S)Nc1ccc(Oc2ccccc2)cc1 ?
proCasp7 act: -1; AHR act: 3; procasp3 activ: 3; PolyA inh: -13

What do the screens show for `COc1ccc(C2=NOC(C(=O)N3CCN(C(=O)c4ccco4)CC3)C2)cc1OC` (stereo not given)?
proCasp7 act: -5; AHR act: -6; procasp3 activ: -4; PolyA inh: -7

What do the screens show for `Cc1cc(C)nc(SCC(=O)NNC(=O)c2cccs2)n1`?
proCasp7 act: 0; AHR act: 1; procasp3 activ: -1; PolyA inh: 16

What do the screens show for `O=c1cc(-c2cccc(F)c2)[nH]c2ccccc12`?
proCasp7 act: 8; AHR act: 61*; procasp3 activ: 3; PolyA inh: -8

Results for NNc1nc2c(F)cccc2s1 ?
proCasp7 act: 0; AHR act: 67*; procasp3 activ: -2; PolyA inh: -18

How did CCc1ccc(NC(=O)CCC(=O)Nc2nnc(C(C)C)s2)cc1 do in these assays?
proCasp7 act: 1; AHR act: 3; procasp3 activ: 4; PolyA inh: -12

Results for COC(=O)c1cc(OC)c(OC)cc1NCC(=O)Nc1ccc(C)cc1 ?
proCasp7 act: -1; AHR act: 23; procasp3 activ: 0; PolyA inh: -6

How did CCOC(=O)c1c(C)[nH]c(C)c1C(=O)Cn1nnc(-c2ccccc2C)n1 do in these assays?
proCasp7 act: -5; AHR act: 49*; procasp3 activ: 5; PolyA inh: 0

What do the screens show for `Cc1ccc2nc(-c3ccc(SCC(=O)O)nc3)[nH]c2c1`?
proCasp7 act: -5; AHR act: 16; procasp3 activ: -9; PolyA inh: 0

What do the screens show for `O=C1c2cccc3cccc(c23)C(=O)N1CCN1CCN(C(=S)Nc2ccc(F)cc2)CC1`?
proCasp7 act: 9; AHR act: 106*; procasp3 activ: -12; PolyA inh: -3

How did CCCCn1nnnc1SCC(=O)Nc1ccc(N(C)C)cc1 do in these assays?
proCasp7 act: -2; AHR act: 71*; procasp3 activ: 1; PolyA inh: -19

How did NC1=NC2(CCCCC2)N=C(Nc2ccc(F)cc2F)N1 do in these assays?
proCasp7 act: 6; AHR act: 0; procasp3 activ: 1; PolyA inh: 2

Results for O=C(CCn1nc(-c2ccccc2)ccc1=O)N1CCOCC1 ?
proCasp7 act: -6; AHR act: 8; procasp3 activ: 4; PolyA inh: 11

How did CN1C(=O)c2ccccc2N(C)C1c1ccc(F)cc1 (stereo not given) do in these assays?
PolyA inh: 15

How did COc1ccc(Cl)cc1NC(=O)CN(C)C(=O)c1sccc1-c1ccccc1 do in these assays?
proCasp7 act: -7; AHR act: 55*; procasp3 activ: 5

Results for N#Cc1cc(-c2ccccc2)nc(N2CCNCC2)n1 ?
proCasp7 act: 1; AHR act: 50*; procasp3 activ: -8; PolyA inh: 6

What do the screens show for `COc1ccc(-c2csc(NC(=O)/C(N=Nc3ccccc3)=C(\C)O)n2)cc1`?
proCasp7 act: 10; AHR act: 48*; procasp3 activ: 6; PolyA inh: -6

What do the screens show for `O=C(Nc1ccc(C(F)(F)F)cc1)c1cccnc1N1CCOCC1`?
proCasp7 act: 3; AHR act: 61*; procasp3 activ: -3; PolyA inh: 1

How did O=C1NC(=Nc2ccc(Cl)cc2)/C(=C/c2ccco2)S1 do in these assays?
proCasp7 act: -1; AHR act: 8; procasp3 activ: 3; PolyA inh: 2

What do the screens show for `c1ccc(Nc2cc(Nc3ccccc3)[nH]n2)cc1`?
proCasp7 act: -16; AHR act: 70*; procasp3 activ: 0; PolyA inh: -7

Results for COC(=O)C(Sc1nc(C)cc(C)c1C#N)c1ccccc1 (stereo not given) ?
proCasp7 act: -6; AHR act: -3; procasp3 activ: 1; PolyA inh: -9

How did CC(NC(=O)CCNC(=O)N1CCn2c1nc1ccccc12)c1ccccc1 (stereo not given) do in these assays?
proCasp7 act: 14; AHR act: -3; procasp3 activ: 1; PolyA inh: -3

What do the screens show for `Cc1cc(C)c(Nc2ncnc(N)n2)c(C)c1`?
proCasp7 act: 10; AHR act: 0; procasp3 activ: 0; PolyA inh: -4

Results for CC(=O)c1sc(-c2ccccn2)nc1C ?
proCasp7 act: 0; AHR act: 1; procasp3 activ: 1; PolyA inh: 1

What do the screens show for `O=C(Nc1ccc(NC(=O)c2cccs2)c(Cl)c1)c1ccco1`?
proCasp7 act: 3; AHR act: 64*; procasp3 activ: 6; PolyA inh: 15

Results for CNCc1ccccc1OCC(=O)Nc1ccccc1OC ?
proCasp7 act: 0; AHR act: 69*; procasp3 activ: 5; PolyA inh: -3

Results for CCOC(=O)N1CCN(S(=O)(=O)CCNC(=O)c2ccc(F)cc2)CC1 ?
proCasp7 act: 11; AHR act: 1; procasp3 activ: 0; PolyA inh: -7
